Results on 7 compounds are retold here after paper PMC11831733 (RSC Advances, 2025).

The structures appear in SMILES notation. In brackets after ≈: the same amount, converted by molar mass.

The test system of data set [1] is A. brassicicola (BCC 42724). In words: microbe, parasite or virus in culture. Format: cell-based. Particulars: Alternaria brassicicola, read-out: Anti-phytopathogenic fungal (MIC, μM) A. brassicicola.
Another data set relates to C. acutatum (BCC 58146). In words: microbe, parasite or virus in culture. In kind it is cell-based. Particulars: Colletotrichum acutatum, read-out: Anti-phytopathogenic fungal (MIC, μM) C. acutatum.
Data set [2] is described as follows: Cytotoxicity, resazurin microplate assay. Format: cell-based. The following applies: human, MCF-7 cells (human breast cancer, ATCC HTC-22). The procedure, abridged:
(§1)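 Test compound and cell suspension were combined in triplicate wells and kept at 37 °C in humidified 5% CO2 for 3 d (MCF-7) or 5 d (NCI-H187). A 62.6 μg mL−1 resazurin solution was then added, followed by 4 h at 37 °C. Fluorescence was read bottom-mode at excitation 530 nm and emission 590 nm, and the blank was subtracted.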
For orientation: Alamar Blue is a resazurin reagent that responds to reducing activity.

The subject of data set [3] is all cell lines tested (Plasmodium falciparum, mammalian, and fungal). In words: Antiproliferative activity over all cell lines tested. Format: cell-based. Particulars: P. falciparum, mammalian and fungal cells.
Data set [4] can be described thus: Cytotoxicity, resazurin microplate assay. In kind it is cell-based. Particulars: human, NCI-H187 cells (human small-cell lung cancer, ATCC CRL-5804). The procedure, abridged:
as §1

Another data set is described as follows: in vitro. Particulars: African green monkey, Cytotoxicity (IC50, μM) Vero. Format: cell-based, African green monkey.
The test system of data set [5] is Vero cells (African green monkey kidney fibroblast). Put plainly: in vitro. In kind it is cell-based. The following applies: read-out: Cytotoxicity (IC50, μM) Vero.

Take `C[C@@H]1[C@H](O)[C@@H](C)/C=C/C=C/C=C/C=C/C=C/C=C/C=C/[C@H](O[C@@H]2O[C@H](C)[C@@H](O)[C@H](N)[C@@H]2O)C[C@@H]2O[C@](O)(C[C@@H](O)C[C@@H](O)[C@H](O)CC[C@@H](O)C[C@@H](O)CC(=O)O[C@H]1C)C[C@H](O)[C@H]2C(=O)O` [Amphotericin B, reference compound]: the MIC amounted to 1.7 µM (≈ 1.57 µg/mL) in data set [1] and 3.4 µM (≈ 3.14 µg/mL) with C. acutatum (BCC 58146).

Consider `COc1cc(O)c2c(=O)c3c(O)cc(C)cc3oc2c1O` [Compound 1, 1,5,8-trihydroxy-6-methoxy-3-methylxanthone], for which the IC50 at 3 d in data set [2] is more than 174 µM. Also, the MIC (in data set [1]; in the data set with C. acutatum (BCC 58146)) was more than 174 µM throughout. In addition, the “antiproliferative activity profile (in words)” value in data set [3] was “active only against mammalian cell lines”. The compound further yielded an IC50 at 5 d in data set [4] of 19 µM. Besides, the IC50 at 4 d in “in vitro” stood at 58.9 µM. Besides, the half-inhibitory concentration (IC50) in data set [5] was determined as 58.9 µM.

In the case of `COc1cc(O)c2c(=O)c3c(O)cc(C)cc3oc2c1OC` [Compound 2, 1,8-dihydroxy-5,6-dimethoxy-3-methylxanthone], in data set [2], the IC50 at 3 d was more than 165 µM. In addition, the MIC (in data set [1]; in the data set with C. acutatum (BCC 58146)) was more than 165 µM each time. Also, the IC50 at 5 d in data set [4] was more than 165 µM. In the data set “in vitro”, this compound displayed an IC50 at 4 d of more than 165 µM.

Regarding `COc1cc2oc3cc(C)cc(O)c3c(=O)c2c(C)c1O` [Compound 3, 1,7-dihydroxy-6-methoxy-3,8-dimethylxanthone], in data set [2], the IC50 at 3 d is more than 175 µM. In addition, the MIC (in data set [1]; in the data set on C. acutatum (BCC 58146)) was more than 175 µM throughout. In data set [4], this compound displayed an IC50 at 5 d of more than 175 µM. This compound also yielded an IC50 at 4 d in “in vitro” of more than 175 µM.

In turn, `CCC(=O)c1cc(OC)cc2oc3cc(C)cc(O)c3c(=O)c12` [Compound 4, 1-hydroxy-6-methoxy-3-methyl-8-propionylxanthone] returned an IC50 at 3 d in data set [2] of 42.5 µM. For the same compound, the MIC (in data set [1]; in the data set with C. acutatum (BCC 58146)) was more than 160 µM in each case. In addition, the “antiproliferative activity profile (in words)” value in data set [3] is on record as “active only against mammalian cell lines”. In addition, the IC50 at 5 d in data set [4] was more than 160 µM. In “in vitro”, this compound showed an IC50 at 4 d of more than 160 µM.

With `O=C(O)CCC(=O)OCCc1ccccc1` [Compound 7, 4-oxo-4-phenethoxybutanoic acid], in data set [2], the 50% inhibitory concentration (IC50) at 3 d was more than 225 µM. The MIC (in data set [1]; with C. acutatum (BCC 58146)) was more than 225 µM each time. The same compound returned an IC50 at 5 d in data set [4] of more than 225 µM. In the data set “in vitro”, this compound returned an IC50 at 4 d of more than 225 µM.

With `COc1cccc2c1C(=O)c1c(O)c3c(c(O)c1C2=O)C[C@@](O)(C(=O)CO)C[C@@H]3O[C@H]1C[C@H](N)[C@H](O)[C@H](C)O1` [Doxorubicin, reference compound], the 50% inhibitory concentration (IC50) at 3 d in data set [2] was found to be 11.9 µM. The compound also displayed an IC50 at 5 d in data set [4] of 0.2 µM.

Usually IC50 stands for the concentration that gives 50% inhibition.
